This is an account of results in ChEMBL document CHEMBL5252510, “A Novel Potent Oral Series of VEGFR2 Inhibitors Abrogate Tumor Growth by Inhibiting Angiogenesis” (J Med Chem, 2016).

Active and inactive are the calls of the source. No cut-off for these calls is given here.

Test [1] deals with Hepatocyte growth factor receptor (Homo sapiens) (UniProt P08581). The test is described as follows: Inhibition of human recombinant GST-fused c-MET expressed in baculovirus expression system using poly-Glu-Tyr (4:1) as substrate measured after 10 mins in presence of gamma-[33P]-ATP by scintillation counting analysis. Summed up: (§1)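 GST-fused kinase domains were expressed in baculovirus and purified on glutathione-Sepharose. 10 min at ambient temperature, stopped with EDTA. Filter binding and scintillation counting. IC50 by linear regression of percent inhibition.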

Test [2] concerns the target Cyclin-dependent kinase 1 (Homo sapiens) (UniProt P06493). Nature of the test: Inhibition of human recombinant GST-fused CDK1 expressed in baculovirus expression system using poly-Glu-Tyr (4:1) as substrate measured after 10 mins in presence of gamma-[33P]-ATP by scintillation counting analysis. Summed up: as §1
In test [3] the target is Fibroblast growth factor receptor 3 (Homo sapiens) (UniProt P22607). The test is described as follows: Inhibition of human recombinant GST-fused FGFR3 expressed in baculovirus expression system using poly-Glu-Tyr (4:1) as substrate measured after 10 mins in presence of gamma-[33P]-ATP by scintillation counting analysis. The method, boiled down:
as §1

In test [4] the test system is BaF3. The test is described as follows: Antiproliferative activity against mouse BaF3 cells expressing Bcr-ABL assessed as cell growth inhibition measured after 72 hrs by Alamar Blue assay. To be noted: BaF3, 72 h. (In general: The colour change of resazurin is a common sign of viable cells or microbes.)
Test [5] deals with BaF3. The test is described as follows: Antiproliferative activity against mouse BaF3 cells expressing ERBB2 V659E mutant assessed as cell growth inhibition measured after 72 hrs by Alamar Blue assay. To be noted: BaF3, 72 h.
Test [6] concerns BaF3. The test is described as follows: Antiproliferative activity against mouse BaF3 cells expressing Tel-FGFR3 assessed as cell growth inhibition measured after 72 hrs by Alamar Blue assay. To be noted: BaF3, 72 h.
Test [7] concerns BaF3. The test is described as follows: Antiproliferative activity against mouse BaF3 cells expressing FLT3-ITD assessed as cell growth inhibition measured after 72 hrs by Alamar Blue assay. Conditions: BaF3, 72 h.
For test [8], the system named is BaF3. The test is described as follows: Antiproliferative activity against mouse BaF3 cells expressing Tel-IGF-1R assessed as cell growth inhibition measured after 72 hrs by Alamar Blue assay. Conditions: BaF3, 72 h.
The subject of test [9] is BaF3. The test is described as follows: Antiproliferative activity against mouse BaF3 cells expressing KIT D816V mutant assessed as cell growth inhibition measured after 72 hrs by Alamar Blue assay. Conditions: BaF3, 72 h.
For test [10], the system named is BaF3. Nature of the test: Antiproliferative activity against mouse BaF3 cells expressing Trp-MET assessed as cell growth inhibition measured after 72 hrs by Alamar Blue assay. To be noted: BaF3, 72 h.
Test [11] has as its system BaF3. Nature of the test: Antiproliferative activity against mouse BaF3 cells expressing PTC3-RET assessed as cell growth inhibition measured after 72 hrs by Alamar Blue assay. Conditions: BaF3, 72 h.
The test system of test [12] is BaF3. Nature of the test: Antiproliferative activity against mouse BaF3 cells expressing Tel-PDGFRbeta assessed as cell growth inhibition measured after 72 hrs by Alamar Blue assay. Conditions: BaF3, 72 h.
For test [13], the system named is BaF3. The test is described as follows: Antiproliferative activity against mouse BaF3 cells assessed as cell growth inhibition measured after 72 hrs by Alamar Blue assay. To be noted: BaF3, 72 h.
Test [14] deals with BaF3. Nature of the test: Antiproliferative activity against mouse BaF3 cells expressing NPM-ALK assessed as cell growth inhibition measured after 72 hrs by Alamar Blue assay. Conditions: BaF3, 72 h.
Test [15] deals with HUVEC. Nature of the test: Antiproliferative activity against VEGF-stimulated HUVEC cells assessed as cell growth inhibition measured after 24 hrs by BrdUrd incorporation based spectrophotometric analysis. To be noted: Homo sapiens.
Test [16] has as its system HUVEC. The test is described as follows: Antiproliferative activity against bFGF-stimulated HUVEC cells assessed as cell growth inhibition measured after 24 hrs by BrdUrd incorporation based spectrophotometric analysis. Conditions: Homo sapiens.
Test [17] has as its target Vascular endothelial growth factor receptor 2 (Mus musculus, UniProt P35918). Nature of the test: Inhibition of mouse recombinant GST-fused VEGFR2 kinase domain expressed in baculovirus expression system using poly-Glu-Tyr (4:1) as substrate measured after 10 mins in presence of gamma-[33P]-ATP by scintillation counting analysis. The method, boiled down:
as §1

Test [18] has as its system B16-BL6. Nature of the test: Antitumor activity against mouse B16-BL6 cells implanted in C57BL/6jNpa mouse assessed as primary tumor growth inhibition by measuring T/C ratio at 100 mg/kg, po qd administered started on day 7 post implantation measured after 21 days. To be noted: time 7-21 day. The test is classed as functional. The method, boiled down: (§2)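 Female C57BL/6JNpa mice, 50000 B16/BL6 cells intradermally in both ear pinnae; primary tumor area (mm²) imaged days 7, 14, 21; randomized day 7 into groups of 5-6, oral dosing in PEG200 or PEG300 vehicle daily (or every 2 days) for 14 days; day 21 cervical lymph nodes weighed, metastasis lysates assayed for TIE-2 by ELISA; T/C ratios.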

Test [19] has as its system B16-BL6. The test is described as follows: Antitumor activity against mouse B16-BL6 cells implanted in C57BL/6jNpa mouse assessed as metastatic tumor growth inhibition by measuring T/C ratio at 100 mg/kg, po qd administered started on day 7 post implantation measured after 21 days relative to control. Format: functional. Conditions: time 7-21 day. The method, boiled down:
as §2

The nature of test [20]: Antitumor activity against rat BN472 cell implanted in Brown-Norway rat assessed as tumor growth inhibition by measuring T/C ratio at 100 mg/kg, po qd measured upto 14 days. The test is classed as functional. To be noted: time <= 14 day. The method, boiled down:
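Female Brown-Norway rats (160-180 g) given 3 mm³ BN472 tumor fragments in mammary fat pads; at about 200 mm², randomized into groups of 7-8 and dosed orally with compound or PEG300 vehicle over 14 days; tumor growth followed, T/C computed; significance by 2-way RM-ANOVA.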

Hepatocyte growth factor receptor (Homo sapiens), sequence (P08581 whole entry, the tested form may be a part): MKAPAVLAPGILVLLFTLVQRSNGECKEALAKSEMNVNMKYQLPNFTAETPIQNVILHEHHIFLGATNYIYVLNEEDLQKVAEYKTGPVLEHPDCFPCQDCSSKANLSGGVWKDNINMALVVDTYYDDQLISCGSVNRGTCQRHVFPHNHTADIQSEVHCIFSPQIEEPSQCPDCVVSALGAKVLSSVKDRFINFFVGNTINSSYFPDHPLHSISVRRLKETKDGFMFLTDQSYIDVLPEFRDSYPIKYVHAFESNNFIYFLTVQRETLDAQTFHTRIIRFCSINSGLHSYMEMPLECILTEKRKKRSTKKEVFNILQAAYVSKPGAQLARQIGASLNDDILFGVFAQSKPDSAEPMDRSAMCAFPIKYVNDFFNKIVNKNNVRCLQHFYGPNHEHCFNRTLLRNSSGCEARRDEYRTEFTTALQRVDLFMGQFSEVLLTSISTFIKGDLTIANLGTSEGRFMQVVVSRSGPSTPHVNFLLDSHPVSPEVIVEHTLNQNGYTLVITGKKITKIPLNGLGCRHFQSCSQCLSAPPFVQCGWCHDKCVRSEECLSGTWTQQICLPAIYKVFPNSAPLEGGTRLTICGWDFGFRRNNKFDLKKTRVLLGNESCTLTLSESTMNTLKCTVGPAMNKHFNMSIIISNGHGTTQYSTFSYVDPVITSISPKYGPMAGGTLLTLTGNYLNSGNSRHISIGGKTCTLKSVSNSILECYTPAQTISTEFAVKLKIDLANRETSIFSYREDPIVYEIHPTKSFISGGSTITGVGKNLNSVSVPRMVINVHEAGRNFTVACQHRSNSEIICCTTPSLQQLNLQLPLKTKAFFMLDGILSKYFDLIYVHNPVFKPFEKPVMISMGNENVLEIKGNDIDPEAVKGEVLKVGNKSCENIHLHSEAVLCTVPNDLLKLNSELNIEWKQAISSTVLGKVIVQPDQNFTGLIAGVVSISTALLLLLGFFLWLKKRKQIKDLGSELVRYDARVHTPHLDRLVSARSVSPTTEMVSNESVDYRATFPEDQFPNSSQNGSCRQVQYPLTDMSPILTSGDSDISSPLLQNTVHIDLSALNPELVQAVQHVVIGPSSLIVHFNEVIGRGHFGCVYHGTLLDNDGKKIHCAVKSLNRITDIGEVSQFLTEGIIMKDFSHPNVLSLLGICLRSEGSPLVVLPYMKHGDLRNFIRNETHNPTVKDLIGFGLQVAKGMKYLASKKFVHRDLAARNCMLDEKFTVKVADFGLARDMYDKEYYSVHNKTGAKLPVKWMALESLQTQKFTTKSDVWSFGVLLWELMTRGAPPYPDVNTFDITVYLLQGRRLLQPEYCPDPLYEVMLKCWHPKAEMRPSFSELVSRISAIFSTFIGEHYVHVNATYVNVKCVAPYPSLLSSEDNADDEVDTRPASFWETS
Cyclin-dependent kinase 1 (Homo sapiens), sequence (P06493 whole entry, looked up, the tested form may be a part): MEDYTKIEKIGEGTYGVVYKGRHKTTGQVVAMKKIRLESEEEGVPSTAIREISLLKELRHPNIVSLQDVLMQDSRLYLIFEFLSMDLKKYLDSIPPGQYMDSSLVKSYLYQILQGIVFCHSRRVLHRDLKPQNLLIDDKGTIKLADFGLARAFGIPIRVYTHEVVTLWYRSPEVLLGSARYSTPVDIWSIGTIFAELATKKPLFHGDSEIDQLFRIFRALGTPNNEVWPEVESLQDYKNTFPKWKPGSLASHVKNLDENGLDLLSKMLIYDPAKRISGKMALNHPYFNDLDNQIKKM
Fibroblast growth factor receptor 3 (Homo sapiens), sequence (P22607 23-806 limits assumed): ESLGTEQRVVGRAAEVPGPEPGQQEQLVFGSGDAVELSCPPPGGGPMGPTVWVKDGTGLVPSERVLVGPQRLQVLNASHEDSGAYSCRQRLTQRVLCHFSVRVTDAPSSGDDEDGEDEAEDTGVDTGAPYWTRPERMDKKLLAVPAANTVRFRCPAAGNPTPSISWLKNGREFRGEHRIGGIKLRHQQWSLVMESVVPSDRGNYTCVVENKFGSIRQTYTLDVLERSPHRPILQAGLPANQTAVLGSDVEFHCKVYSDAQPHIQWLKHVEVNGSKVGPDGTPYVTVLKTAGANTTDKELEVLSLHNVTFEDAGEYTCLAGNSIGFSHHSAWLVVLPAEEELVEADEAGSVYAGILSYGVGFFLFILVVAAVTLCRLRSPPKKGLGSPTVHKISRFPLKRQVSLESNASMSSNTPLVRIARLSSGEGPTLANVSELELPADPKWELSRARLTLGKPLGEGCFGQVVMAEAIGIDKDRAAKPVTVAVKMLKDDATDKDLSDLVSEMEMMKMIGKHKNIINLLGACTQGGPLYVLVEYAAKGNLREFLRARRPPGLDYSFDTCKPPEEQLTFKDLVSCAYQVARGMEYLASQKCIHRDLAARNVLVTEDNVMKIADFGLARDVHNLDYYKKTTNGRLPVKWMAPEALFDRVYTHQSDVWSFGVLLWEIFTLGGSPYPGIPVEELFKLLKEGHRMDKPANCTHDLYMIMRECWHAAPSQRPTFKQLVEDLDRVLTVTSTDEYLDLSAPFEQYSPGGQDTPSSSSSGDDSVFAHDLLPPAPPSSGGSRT
Vascular endothelial growth factor receptor 2, sequence (P35918 whole entry, the tested form may be a part): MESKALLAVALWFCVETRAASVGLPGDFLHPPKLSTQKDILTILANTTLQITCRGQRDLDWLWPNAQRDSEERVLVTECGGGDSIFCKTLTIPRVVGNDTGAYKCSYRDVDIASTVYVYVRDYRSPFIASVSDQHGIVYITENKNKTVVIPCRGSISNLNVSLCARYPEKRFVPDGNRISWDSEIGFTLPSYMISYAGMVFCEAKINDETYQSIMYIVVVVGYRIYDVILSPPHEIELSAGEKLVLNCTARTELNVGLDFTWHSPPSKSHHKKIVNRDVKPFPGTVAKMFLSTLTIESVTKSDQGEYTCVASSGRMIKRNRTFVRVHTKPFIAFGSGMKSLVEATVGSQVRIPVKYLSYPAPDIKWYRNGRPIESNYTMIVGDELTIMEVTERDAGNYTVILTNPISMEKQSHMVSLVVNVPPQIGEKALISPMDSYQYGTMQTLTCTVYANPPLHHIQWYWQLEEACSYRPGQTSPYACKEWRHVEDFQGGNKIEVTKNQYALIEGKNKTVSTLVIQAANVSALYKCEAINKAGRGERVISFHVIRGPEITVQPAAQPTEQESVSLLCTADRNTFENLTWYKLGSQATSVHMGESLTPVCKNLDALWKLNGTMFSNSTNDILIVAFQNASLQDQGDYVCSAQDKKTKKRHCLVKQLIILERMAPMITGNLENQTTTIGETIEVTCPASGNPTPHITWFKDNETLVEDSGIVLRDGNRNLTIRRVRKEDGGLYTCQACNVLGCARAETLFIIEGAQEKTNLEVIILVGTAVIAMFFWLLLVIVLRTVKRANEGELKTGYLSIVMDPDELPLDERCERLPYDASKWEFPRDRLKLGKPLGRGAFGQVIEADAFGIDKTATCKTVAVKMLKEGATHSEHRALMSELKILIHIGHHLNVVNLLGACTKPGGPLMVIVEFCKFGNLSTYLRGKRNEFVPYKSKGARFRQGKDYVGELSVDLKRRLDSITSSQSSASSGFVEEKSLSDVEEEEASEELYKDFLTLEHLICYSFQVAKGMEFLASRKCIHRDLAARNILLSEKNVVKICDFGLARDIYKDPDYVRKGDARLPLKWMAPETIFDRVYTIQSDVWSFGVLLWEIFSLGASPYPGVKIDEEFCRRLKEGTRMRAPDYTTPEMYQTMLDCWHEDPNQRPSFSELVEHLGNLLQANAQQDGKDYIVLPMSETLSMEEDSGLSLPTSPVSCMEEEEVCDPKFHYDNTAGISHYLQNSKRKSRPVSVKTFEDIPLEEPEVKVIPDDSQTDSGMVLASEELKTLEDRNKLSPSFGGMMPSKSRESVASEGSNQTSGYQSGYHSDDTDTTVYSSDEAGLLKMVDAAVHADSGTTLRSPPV

What is called IC50 is the point on the concentration scale where inhibition reaches its midpoint. `CCN(CC)CCNC(=O)c1c(C)[nH]c(/C=C2\C(=O)Nc3ccc(F)cc32)c1C` [SUNITINIB]: the inhibition entry in test [1], in [2] and in [3] was “Active” each time. Besides, the IC50 in [4] was found to be 7180 nM; in test [5] it was 3850 nM; in test [6], 1560 nM; in test [7] it was 35 nM; in test [8], 1290 nM; in test [9], 1470 nM. In addition, the IC50 was 5120 nM in test [10]; 297 nM in test [11]; 2.3 nM in test [12]; more than 10000 nM in test [13]; 1150 nM in test [14]; 7 nM in test [15]. Also, in test [16], the IC50 is more than 3000 nM.

As for `CNC(=O)c1cc(Oc2ccc(NC(=O)Nc3ccc(Cl)c(C(F)(F)F)c3)cc2)ccn1` [SORAFENIB], the inhibition result in test [1], in test [2] and in test [3] was “Active” throughout. Besides, the IC50 in test [4] was 5820 nM; in test [5], 4210 nM; in test [6] it was 2460 nM; in [7], 12 nM; in test [8], 3680 nM; in test [9], 2800 nM. The IC50 in test [10] was 7400 nM; in test [11] it was 78 nM; in test [13], more than 10000 nM; in [14] it was 1010 nM.

Turning to `O=C(Nc1cccc(C(F)(F)F)c1)c1ccccc1NCc1ccncc1`, the IC50 in test [17] is 55 nM; in [4] it was more than 5500 nM; in [5], 5600 nM; in test [6], more than 5500 nM; in test [7], more than 5500 nM; in test [8], 8400 nM. For the same compound, the half-inhibitory concentration (IC50) is more than 5500 nM in test [9]; more than 5500 nM in test [10]; 2900 nM in [11]; 19 nM in [12]; more than 10000 nM in test [13]; more than 5500 nM in [14]. Also, the IC50 in [15] was 1 nM; in test [16], more than 3000 nM. Besides, the figures for the T/C in [18], in test [19] and in test [20] were 0.35, 0.17 and 0.37, respectively.
